Screening results as filed in PubChem.
CYP2C19 act: human CYP2C19 activators, primary screen, biochemical, luminescence; activation factor at 5 µM; 96,000 tested, under 10 active; AID 1025, 2008; recombinant CYP2C19, luciferin-H EGE luminescence; stronger effect = higher value; 0 = fully inhibited enzyme, 1 = untreated enzyme; Cytochrome P450 2C19 (Homo sapiens), P33261;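 active = activation factor of at least 2 at 5 µM in the primary screen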;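 note: 0 = wells with 2.5 mM tranylcypromine and 1 = vehicle-only wells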
Target sequence (P33261 whole entry, looked up): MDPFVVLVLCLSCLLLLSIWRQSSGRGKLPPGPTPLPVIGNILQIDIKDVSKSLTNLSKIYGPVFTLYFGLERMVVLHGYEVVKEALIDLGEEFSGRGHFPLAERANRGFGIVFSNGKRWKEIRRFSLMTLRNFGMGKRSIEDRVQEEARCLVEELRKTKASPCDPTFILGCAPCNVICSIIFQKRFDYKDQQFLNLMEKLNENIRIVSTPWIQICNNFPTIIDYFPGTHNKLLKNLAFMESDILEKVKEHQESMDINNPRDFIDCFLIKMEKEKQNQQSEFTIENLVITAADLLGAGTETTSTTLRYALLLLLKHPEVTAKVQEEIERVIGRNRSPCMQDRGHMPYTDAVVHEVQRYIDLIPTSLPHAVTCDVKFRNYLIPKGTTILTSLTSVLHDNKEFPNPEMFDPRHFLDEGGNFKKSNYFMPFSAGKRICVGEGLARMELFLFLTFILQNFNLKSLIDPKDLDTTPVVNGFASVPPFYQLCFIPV
CYP2C9 activ: human CYP2C9 activators, primary screen, biochemical, luminescence. Cytochrome P450 2C9 (Homo sapiens), P11712. recombinant CYP2C9, luciferin-H conversion; stronger effect = higher value; factor 1 = untreated enzyme, 0 = blocked. activation factor at 5 µM. actives 1.4% (n = 96,000). AID 1024, 2008;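 active = activation factor of 2 or more for CYP2C9 at a 5 µM dose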;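 note: 0 = sulfaphenazole-blocked wells and 1 = vehicle-only wells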
Rev-RRE block: HIV-1 Rev-RRE binding inhibitors, primary screen, biochemical, FRET, protein-RNA interaction. Rev peptide-RRE RNA binding. inhibition, % at 8 µM. actives 0.79% (n = 97,000);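 active = inhibition above the screen-wide mean plus 3 SD, cut at about 35% in these data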;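 note: 0% = median DMSO wells and 100% = median Neomycin B control wells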
Target sequence (P05866 whole entry, looked up): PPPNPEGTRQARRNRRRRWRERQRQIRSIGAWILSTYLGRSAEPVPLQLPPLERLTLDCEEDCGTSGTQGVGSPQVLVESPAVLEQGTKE
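Test system: Cy5-tagged RRE RNA duplex with fluorescein-tagged Rev peptide; Probe or stimulus: labelled Rev peptide; Schedule: 5 min preincubation and 15 min binding, 25 °C; Signal: FRET fluorescence readout; Evaluation: % inhibition from 671/540 nm acceptor-to-donor ratio, scaled between controls; Control set: DMSO and neomycin B.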
CYP2C19 inh: blockers of cytochrome P450 2C19 activity – biochemical, luminescence, ADME assay, primary screen; CYP2C19 Supersomes, luciferin-H EGE luminescence, 30 min; inhibition, % at 5 µM; actives 21% (n = 96,000);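 active = CYP2C19 inhibition above a set limit at 5 µM in the primary screen, cut at about 50% in these data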;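 note: plate controls were negative control wells for no effect and 2.5 mM tranylcypromine positive control for full effect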
Cav32 inh: Cav3.2 calcium influx blockers – cell-based, Fluo-4 calcium fluorescence, FDSS, MLSMR library, primary screen | Voltage-dependent T-type calcium channel subunit alpha-1H (Homo sapiens), O95180 | Cav3.2-expressing cells; stronger effect = lower value | B-score at 10 µM | actives 4% (n = 100,000);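 active = single-dose well whose peak fluorescence ratio is a statistical outlier from its plate by either plate-standardised score or position-corrected B-score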
CYP2C9 inhib: blockers of cytochrome P450 2C9 activity – biochemical, luminescence, ADME assay, primary screen. P11712. CYP2C9 Supersomes, luciferin-H conversion. inhibition, % at 5 µM. actives 20% (n = 96,000);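 active = blocking of liver enzyme CYP2C9 beyond about 50% at 5 µM, limit read from the data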
* hit, by the source's call; [ ] = remark or other dose. An excerpt weighted towards active compounds, which were near 27% of everything screened.

What do the screens show for `Cc1ccc2c(c1)NCCO2`?
CYP2C19 act: 0.8; CYP2C9 activ: 1.1; Rev-RRE block: 7; CYP2C19 inh: 16; Cav32 inh: 0.72; CYP2C9 inhib: -8

How did O=C(Nc1nncs1)c1ccc(S(=O)(=O)c2ccccc2)cc1 do in these assays?
CYP2C19 act: 1.2; CYP2C9 activ: 0.4; Rev-RRE block: 2; CYP2C19 inh: -19; Cav32 inh: -0.083; CYP2C9 inhib: 60*

How did COC(=O)Cc1ccc(NC(=O)c2ccc(C)c(C)c2)cc1 do in these assays?
CYP2C19 act: 0.9; CYP2C9 activ: 1.6; Rev-RRE block: 2; CYP2C19 inh: 7; Cav32 inh: 0.5; CYP2C9 inhib: -62

What do the screens show for `CCC(Oc1ccccc1)C(=O)N1CCN(CC)CC1` (stereo unspecified)?
CYP2C19 act: 1; CYP2C9 activ: 1; Rev-RRE block: 4; CYP2C19 inh: -1; Cav32 inh: 0.77; CYP2C9 inhib: 3

What do the screens show for `N#CC1=C(N)NC(SCc2ccc(Br)cc2)=C(C#N)C12CCCCC2`?
Rev-RRE block: 8

How did CCOC(=O)c1c(=O)n(O)c2ccc(OC)cc2[n+]1[O-] do in these assays?
CYP2C19 act: 1; CYP2C9 activ: 1; Rev-RRE block: 33; CYP2C19 inh: -1; Cav32 inh: -0.91; CYP2C9 inhib: -4

What do the screens show for `CC(C)(C)c1csc(NC(=O)Cn2c(=O)oc3ccccc32)n1`?
CYP2C19 act: 0.8; CYP2C9 activ: 0.6; Rev-RRE block: 13; CYP2C19 inh: 19; Cav32 inh: -10*; CYP2C9 inhib: 45

What do the screens show for `COc1cc2c3nnc(-c4ccc(F)cc4)c-3cn(Cc3ccc(F)cc3)c2cc1OC`?
CYP2C19 act: 0.7; CYP2C9 activ: 0.2; Rev-RRE block: 20; CYP2C19 inh: 34; Cav32 inh: -0.063; CYP2C9 inhib: 77*

How did COCn1c(COc2ccc3ccccc3c2)nc2ccccc21 do in these assays?
Rev-RRE block: 11; Cav32 inh: -5.3*

What do the screens show for `COc1cc(/C=C\C(=O)NCc2ccc3c(c2)cc(C)n3C)cc(OC)c1OC`?
Cav32 inh: -0.28

How did Clc1ccc(Oc2cccc(/C=N/n3cnnc3)c2)cc1 do in these assays?
CYP2C19 act: 0.1; CYP2C9 activ: 0.3; Rev-RRE block: 9; CYP2C19 inh: 91*; Cav32 inh: -0.22; CYP2C9 inhib: 66*

How did CCCCCn1nc(-c2ccccc2)c2nc3ccccc3nc21 do in these assays?
Rev-RRE block: 90*[fluorescence artefact?]; Cav32 inh: -7.3*

How did CCN(CC)c1ccc(/C=N/N2CCN(Cc3cccc4ccccc34)CC2)c(O)c1 do in these assays?
CYP2C19 act: 1; CYP2C9 activ: 0.9; Rev-RRE block: -1; CYP2C19 inh: 0; Cav32 inh: 0.52; CYP2C9 inhib: 6

What do the screens show for `CN1C(=O)N(C)C2(c3ccccc3)N(C)C(=O)NC12c1ccccc1` (stereo unspecified)?
CYP2C19 act: 1.1; CYP2C9 activ: 1; Rev-RRE block: 0; CYP2C19 inh: -8; Cav32 inh: 0.44; CYP2C9 inhib: -1

How did CC(C)OC(=O)c1c(NC(=O)c2cccs2)sc2c1CCCC2 do in these assays?
CYP2C19 act: 1; CYP2C9 activ: 0.3; CYP2C19 inh: -4; Cav32 inh: -0.44; CYP2C9 inhib: 74*

How did NC(=O)C1=C[C@@H](c2ccc(C(F)(F)F)cc2)C[C@@H](OCCCCO)O1 do in these assays?
Cav32 inh: 0.024

How did Cc1cc(N2CCOCC2)nc(NCc2ccccc2)n1 do in these assays?
CYP2C19 act: 0.3; CYP2C9 activ: 1; Rev-RRE block: 5; CYP2C19 inh: 74*; Cav32 inh: 0.032; CYP2C9 inhib: -2

Results for CCOC(=O)c1cnc(SC)nc1Sc1cc(Cl)ccc1Cl ?
CYP2C19 act: 1; CYP2C9 activ: 0.8; Rev-RRE block: 19; CYP2C19 inh: -1; Cav32 inh: -1.9; CYP2C9 inhib: 21

Results for CNc1ccc(Br)cc(C(=O)/C=C/c2cccc(OC)c2OC)c1=O ?
Rev-RRE block: 65*; Cav32 inh: 0.04

How did CCn1cc(C2=NOC(C(=O)Nc3cc(OC)c(Cl)cc3OC)C2)c(C)n1 (stereo unspecified) do in these assays?
CYP2C19 act: 0.7; CYP2C9 activ: 1.1; Rev-RRE block: 5; CYP2C19 inh: 30; Cav32 inh: 0.074; CYP2C9 inhib: -12

How did Cc1c(NC(=O)C2Cc3ccccc3CN2C(=O)c2ccco2)c(=O)n(-c2ccccc2)n1C (stereo unspecified) do in these assays?
CYP2C19 act: 1.1; CYP2C9 activ: 1.1; Rev-RRE block: -2; CYP2C19 inh: -15; Cav32 inh: -1.2; CYP2C9 inhib: -10

What do the screens show for `COC(=O)c1ccc(C(=O)OC)c(NC(=O)CN(c2ccc3c(c2)OCO3)S(C)(=O)=O)c1`?
CYP2C19 act: 0.1; CYP2C9 activ: 0.2; Rev-RRE block: 10; CYP2C19 inh: 89*; Cav32 inh: -1.2; CYP2C9 inhib: 76*

How did CCOC(=O)C1CCN(C(=O)COc2ccc(N(C)S(=O)(=O)c3cccs3)cc2)CC1 do in these assays?
CYP2C19 act: 0.4; CYP2C9 activ: 0.1; Rev-RRE block: 6; CYP2C19 inh: 62*; Cav32 inh: 1.1; CYP2C9 inhib: 90*

Results for NC(=O)CNC1CC(=O)N(CCc2ccccc2)C1=O (stereo unspecified) ?
CYP2C19 act: 0.9; CYP2C9 activ: 0.9; Rev-RRE block: 6; CYP2C19 inh: 14; Cav32 inh: 0.41; CYP2C9 inhib: 7

How did CC1CCCN(C(=O)c2ccncc2)C1 (stereo unspecified) do in these assays?
CYP2C19 act: 0.2; CYP2C9 activ: 0.8; Rev-RRE block: 10; CYP2C19 inh: 82*; Cav32 inh: 0.025; CYP2C9 inhib: 15

What do the screens show for `COCCNC(=O)c1onc(CSc2cc(C)cc(C)c2)c1C(=O)NCCOC`?
Cav32 inh: -0.56

What do the screens show for `CCn1cc(C(=O)NCC2CCCO2)c(=O)c2cc(S(=O)(=O)N(C)C3CCCCC3)ccc21` (stereo unspecified)?
CYP2C19 act: 0.8; CYP2C9 activ: 0.4; Rev-RRE block: 4; CYP2C19 inh: 22; Cav32 inh: -0.87; CYP2C9 inhib: 61*

Results for O=C(c1ccc(CSCc2ccccc2F)o1)N1CCN(c2ccc(N3CCOCC3)nn2)CC1 ?
CYP2C19 act: 0.4; CYP2C9 activ: 0.5; CYP2C19 inh: 60*; Cav32 inh: -0.27; CYP2C9 inhib: 50*

How did CCc1nc(SCC(=O)Nc2cccc(C(F)(F)F)c2)c2c(=O)n(C)c(=O)n(C)c2n1 do in these assays?
CYP2C19 act: 0.3; CYP2C9 activ: 0.5; Rev-RRE block: 4; CYP2C19 inh: 66*; Cav32 inh: -0.018; CYP2C9 inhib: 52*
